Source: PubChem BioAssay (Johns Hopkins Ion Channel Center)
Compounds with a hit are over-represented: about 2.3% of the library has one in this group of screens.
TRPC6 act: activates the mouse TRPC6 cation channel | HEK293-TRPC6 membrane potential dye fluorescence; stronger effect = higher value | B-score at 10 µM | 310,000 compounds, 0.13% hits;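 active = B-score of the integrated fluorescence ratio above library mean plus 3 SD, and starting fluorescence ratio within library mean plus 5 SD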;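 note: higher score means more depolarization so channel activation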
TRPC4 potent: TRPC4 (mouse) allosteric potentiation; Q9QUQ5; HEK293 TRPC4beta/mu-opioid, DAMGO EC20, Fluo-4 Ca2+ flux; stronger effect = higher value; B-score at 10 µM; 310,000 compounds, 0.42% hits; AID 2227;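 active = B-score of calcium response area above 5 SD of library B-scores, with initial fluorescence ratio within 5 SD of library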
Target sequence (Q9QUQ5 whole entry, looked up): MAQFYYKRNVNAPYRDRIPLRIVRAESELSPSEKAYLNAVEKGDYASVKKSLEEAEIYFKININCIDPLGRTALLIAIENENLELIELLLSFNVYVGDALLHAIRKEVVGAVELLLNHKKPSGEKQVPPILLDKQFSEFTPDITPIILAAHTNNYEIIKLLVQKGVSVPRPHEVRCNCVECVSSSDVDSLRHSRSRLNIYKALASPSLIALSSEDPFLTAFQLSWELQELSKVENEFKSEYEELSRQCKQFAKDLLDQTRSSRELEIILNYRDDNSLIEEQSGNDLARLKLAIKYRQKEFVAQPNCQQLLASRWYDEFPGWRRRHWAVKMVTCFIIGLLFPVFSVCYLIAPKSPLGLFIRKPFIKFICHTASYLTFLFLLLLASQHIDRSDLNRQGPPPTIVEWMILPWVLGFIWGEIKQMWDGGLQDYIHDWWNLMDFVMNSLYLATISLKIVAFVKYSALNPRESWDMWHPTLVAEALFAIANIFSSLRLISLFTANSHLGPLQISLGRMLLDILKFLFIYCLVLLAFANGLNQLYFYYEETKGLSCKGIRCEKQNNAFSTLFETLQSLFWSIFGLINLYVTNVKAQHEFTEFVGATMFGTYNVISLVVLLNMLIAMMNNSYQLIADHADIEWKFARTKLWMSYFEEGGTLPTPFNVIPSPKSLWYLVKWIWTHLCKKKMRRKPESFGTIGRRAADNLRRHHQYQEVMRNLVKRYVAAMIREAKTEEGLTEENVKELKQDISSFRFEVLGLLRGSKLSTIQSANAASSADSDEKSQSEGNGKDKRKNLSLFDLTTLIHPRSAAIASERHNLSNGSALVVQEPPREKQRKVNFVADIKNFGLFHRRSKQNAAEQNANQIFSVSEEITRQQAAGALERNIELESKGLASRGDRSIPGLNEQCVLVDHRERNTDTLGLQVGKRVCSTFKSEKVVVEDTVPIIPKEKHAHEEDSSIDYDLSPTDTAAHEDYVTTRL
TRPC4 agonist: TRPC4 (mouse) channel activation; B-score at 10 µM; AID 2237; 310,000 compounds, 0.49% hits; HEK293 TRPC4beta/mu-opioid, Fluo4 calcium fluorescence; stronger effect = higher value;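 active = B-score above 5 SD of library B-scores, and initial fluorescence ratio not above library mean plus 5 SD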;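 note: positive B-score marks a calcium rise read as TRPC4 activation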
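system = HEK293 cells stably co-expressing mouse TRPC4beta and mu-opioid receptor | schedule = Fluo4 dye loading 45 min at room temperature, 110 s recording | measure = B-scored integrated calcium fluorescence ratio | signal = Fluo4 calcium-sensitive dye fluorescence, kinetic, 1 Hz baseline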
TRPC4 inh: blocks the mouse TRPC4 cation channel; Q9QUQ5; HEK293 TRPC4beta/mu-opioid, DAMGO-evoked Fluo4 calcium flux; stronger effect = lower value; B-score at 10 µM; 300,000 compounds, 0.39% hits; AID 2247;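 active = B-score over 3 SD under the library average, no early fluorescence shift, positive overall ratio signal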
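material = TRPC4beta/mu-opioid receptor HEK293 cell line | probe or stimulus = sequential submaximal and maximal DAMGO stimulation | compound dosing = one concentration per compound | measured by = Fluo4 Ca2+ flux fluorescence | evaluation = integrated fluorescence ratio relative to baseline, converted to per-well B score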
TRPC6 inh: inhibitors of mouse TRPC6 channel; 310,000 compounds, 1.1% hits; Q61143; AID 2553; B-score at 10 µM; HEK293-TRPC6, membrane potential dye, ACh-evoked depolarization; stronger effect = lower value;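 active = B-score under library mean minus 3 SD, initial fluorescence not abnormally high, positive integrated signal ratio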;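 note: B-score derived from integrated fluorescence ratio over the kinetic read; more negative B-score means stronger inhibition of depolarization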
TRPC4 spec 2: second selectivity test of TRPC6 inhibitors: effect on mouse TRPC4 | shares compounds with TRPC6 inh | HEK293 TRPC4/MOR, membrane potential dye fluorescence; channel activated by saturating DAMGO dose | inhibition, % at 10 µM | 920 compounds, 42% hits | AID 2776;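 active = compounds whose fluorescence signal differed from control wells by over 3 SD, either direction, in both duplicate plates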
TRPC4 spec: mouse TRPC4 off-target activity of TRPC6 inhibitors; shares compounds with TRPC6 inh; HEK293 TRPC4/mu-opioid, membrane potential fluorescence; activity change, negative = inhibition, % at 10 µM; 920 compounds, 61% hits; AID 2777;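 active = rise or fall in signal beyond 3 SD of buffer-only wells in both replicate plates, either sign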;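 note: integrated kinetic ratio of fluorescence range over baseline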
HEK293 MPD ctr 2-1: second check of TRPC6 inhibitor effects in parental HEK293 cells; shares compounds with TRPC6 inh; parental HEK293 membrane potential dye fluorescence; maximal acetylcholine challenge after compound addition; signal change vs control, % at 10 µM; 920 compounds, 31% hits;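 active = membrane potential signal moving either way by over 3 SD of the maximum-effect control, in both duplicate plates, meaning non-specific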
HEK293 MPD ctr-1: checks TRPC6 inhibitor effects in parental HEK293 cells. shares compounds with TRPC6 inh. parental HEK293 membrane potential dye fluorescence. membrane potential signal change, % at 10 µM. 920 compounds, 60% hits. AID 2780;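 active = membrane potential signal shifting up or down by more than 3 SD of buffer-only wells, on both duplicate plates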
HEK293 MPD ctr-2: parental HEK293 nonspecific activity of TRPC6 modulators. 2,400 compounds, 51% hits. shares compounds with TRPC6 inh. membrane potential dye fluorescence. membrane potential signal change, % at 10 µM. AID 488924;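 active = membrane potential signal moves up or down beyond 5 SD from buffer-only wells, on both duplicate plates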
HEK293 MPD ctr 2-2: second check of TRPC6 modulator effects in parental HEK293 cells; AID 488926; inhibition, % at 10 µM; membrane potential dye fluorescence; after compound, maximal acetylcholine stimulation; 2,400 compounds, 14% hits; shares compounds with TRPC6 inh;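 active = membrane potential signal drops by more than 5 SD from the mean control signal, in both duplicate plates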
TRPC4/MOR mod: selectivity of TRPC6 modulators against mouse TRPC4. shares compounds with TRPC6 inh. HEK293 TRPC4/mu-opioid, membrane potential fluorescence. percent change from control (negative = decrease, positive = increase), % at 10 µM. 2,400 compounds, 69% hits;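 active = membrane potential signal moved up or down beyond 5 SD of buffer control wells, in both duplicate plates, actives on both sides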
TRPC4 ctr inh 2: second check of whether TRPC6 modulators also affect mouse TRPC4; 2,400 compounds, 55% hits; inhibition, % at 10 µM; shares compounds with TRPC6 inh; HEK293 TRPC4/mu-opioid, membrane potential dye fluorescence; stimulated with maximal-effect DAMGO;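 active = drop in membrane potential signal beyond 5 SD of the control wells in both duplicate plates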;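 note: TRPC4 counter screen for TRPC6 hits run under conditions tuned for TRPC6 not TRPC4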
TRPC6 inh conf: confirmation of mouse TRPC6 inhibitors. shares compounds with TRPC6 inh. HEK293-TRPC6, membrane potential dye, ACh-evoked depolarization. inhibition, % at 10 µM. 3,300 compounds, 43% hits. AID 488960;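 active = fluorescence ratio falls more than 5 SD below the full-stimulation control mean, in both duplicate runs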;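 note: integrated fluorescence ratio of peak minus minimum over baseline after agonist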
TRPC6 act conf: confirmation of mouse TRPC6 activators; shares compounds with TRPC6 inh; HEK293-TRPC6 membrane potential dye fluorescence, FDSS; activation, % at 10 µM; 2,800 compounds, 11% hits; AID 488961;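 active = ratio signal rise beyond 5 SD above unstimulated control wells' mean, seen in both duplicate runs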
Large screens that a line does not name were inactive (follow-up assays come after a bar, where shown).

COc1ccc(-n2nc(C(=O)NCC(=O)NCCCN3CCOCC3)c3ccccc3c2=O)c(OC)c1	none
COc1ccc([C@@H]2[C@@H]3C(=O)N(C(C)(C)C)C(=O)[C@@H]3[C@]3(Cc4ccccc4)C(=O)N(c4ccc(Br)cc4)C(=O)N23)cc1	TRPC6 inh -6.1 | HEK293 MPD ctr-2 inactive | HEK293 MPD ctr 2-2 inactive | TRPC4/MOR mod inactive | TRPC4 ctr inh 2 inactive | TRPC6 inh conf inactive | TRPC6 act conf inactive
CN1CCN(c2nc(-c3cccs3)nc3ccccc23)CC1	TRPC6 inh -8.25 | TRPC4 spec 2 32.5% | TRPC4 spec -28.1% | HEK293 MPD ctr 2-1 inactive | HEK293 MPD ctr-1 -344.5% | TRPC6 inh conf 68.7% | TRPC6 act conf inactive
O=C1CC(NS(=O)(=O)c2cccs2)CN1c1ccc(Cl)cc1 (centres undefined)	none
CC[N+](C)(C)CC/C=C1/c2ccccc2Sc2ccc(Cl)cc21	TRPC6 inh -8.8 | TRPC4 spec 2 inactive | TRPC4 spec -11% | HEK293 MPD ctr 2-1 inactive | HEK293 MPD ctr-1 inactive | TRPC6 inh conf 79% | TRPC6 act conf inactive
Clc1ccc2c(NCc3ccccc3)ccnc2c1	TRPC6 inh -5.5 | HEK293 MPD ctr-2 -98% | HEK293 MPD ctr 2-2 inactive | TRPC4/MOR mod -23% | TRPC4 ctr inh 2 78% | TRPC6 inh conf 38% | TRPC6 act conf inactive
CN(C)CCCNc1nc(-c2ccc(Cl)cc2)nc2ccccc12	TRPC6 inh -7.7 | TRPC4 spec 2 53% | TRPC4 spec -31% | HEK293 MPD ctr 2-1 34% | HEK293 MPD ctr-1 -414% | TRPC6 inh conf 70% | TRPC6 act conf inactive
CCOC(=O)c1ccc2c(c1)n(CCCS(=O)(=O)[O-])c(/C=C/c1ccc(Cl)cc1)[n+]2CC	TRPC6 inh -7.41 | HEK293 MPD ctr-2 -333.0% | HEK293 MPD ctr 2-2 inactive | TRPC4/MOR mod -60.0% | TRPC4 ctr inh 2 61.0% | TRPC6 inh conf 58.5% | TRPC6 act conf inactive
CCC(C)NC(=O)c1cc(Sc2nnc(C)s2)nc2ccccc12 (centres undefined)	none
O=C(/C=C/c1ccccc1Cl)Nn1cnc2ccccc2c1=O	none
ClC1(Cl)CC1Cn1cnc2ccccc21 (centres undefined)	none
CSCCC(NS(=O)(=O)c1ccc2c(c1)oc(=O)n2C)C(=O)NC1CCCCC1 (centres undefined)	none
CCOC(=O)N1CCN(C(=O)C(C)c2ccc([N+](=O)[O-])cc2)CC1 (centres undefined)	none
COCCCn1c(=NC(=O)c2ccccc2)c(C#N)cc2c(=O)n3cccc(C)c3nc21	TRPC6 inh -6.7 | HEK293 MPD ctr-2 inactive | HEK293 MPD ctr 2-2 inactive | TRPC4/MOR mod inactive | TRPC4 ctr inh 2 inactive | TRPC6 inh conf inactive | TRPC6 act conf inactive
Cc1cc(C)c(NC(=O)CS(=O)CC(=O)NCCN2CCCCCC2)c(C)c1 (centres undefined)	none
CCc1cc2c(-c3ccccc3)cc(=O)oc2c(CN2CCOCC2)c1O	TRPC6 inh -5.07 | HEK293 MPD ctr-2 inactive | HEK293 MPD ctr 2-2 inactive | TRPC4/MOR mod 14.5% | TRPC4 ctr inh 2 inactive | TRPC6 inh conf 50.0%
CCCCN1C2=NCCCN2c2ccccc21	none
O=c1[nH]c(CN2CCN(C/C=C/c3ccccc3)CC2)nc2cc(Cl)ccc12	TRPC6 inh -5.3 | HEK293 MPD ctr-2 inactive | HEK293 MPD ctr 2-2 inactive | TRPC4/MOR mod 8.5% | TRPC4 ctr inh 2 44% | TRPC6 inh conf inactive | TRPC6 act conf inactive
Cc1cccc(-c2nc(NCCCN(C)C)c3ccccc3n2)c1	TRPC6 inh -7.9 | TRPC4 spec 2 50% | TRPC4 spec -20% | HEK293 MPD ctr 2-1 inactive | HEK293 MPD ctr-1 -242% | TRPC6 inh conf 76% | TRPC6 act conf inactive
CN(CCO)c1c2c(nc3cc(-c4cccc(F)c4)nn13)CCCC2	none
Cc1ccc(Cn2c(=N)c(C(=O)NCc3ccco3)cc3c(=O)n4ccccc4nc32)cc1	TRPC4 agonist 48, TRPC6 inh -5.02 | HEK293 MPD ctr-2 inactive | HEK293 MPD ctr 2-2 inactive | TRPC4/MOR mod -32.5% | TRPC4 ctr inh 2 38.5% | TRPC6 inh conf 36.5% | TRPC6 act conf inactive
O=C(NCCCN1CCOCC1)c1ccc2c(c1)N(Cc1cccc(Cl)c1)C(=O)CS2	TRPC6 inh -5 | HEK293 MPD ctr-2 664% | HEK293 MPD ctr 2-2 160% | TRPC4/MOR mod 133% | TRPC4 ctr inh 2 41% | TRPC6 inh conf 93%
OCCN1CCN(c2ncnc3sc(-c4ccccc4)cc23)CC1	TRPC6 inh -6.2 | HEK293 MPD ctr-2 inactive | HEK293 MPD ctr 2-2 inactive | TRPC4/MOR mod -9.5% | TRPC4 ctr inh 2 36% | TRPC6 inh conf inactive | TRPC6 act conf inactive
CC(=O)Oc1c(/C=C(\C#N)C(N)=O)[nH]c2ccccc12	TRPC6 act 27 | HEK293 MPD ctr-2 657% | HEK293 MPD ctr 2-2 inactive | TRPC4/MOR mod 170% | TRPC4 ctr inh 2 inactive | TRPC6 inh conf inactive | TRPC6 act conf 170%
O=c1cc(C(F)(F)F)[nH]c2c(C(F)(F)F)cccc12	TRPC6 inh -10 | TRPC4 spec 2 66% | TRPC4 spec 58% | HEK293 MPD ctr 2-1 inactive | HEK293 MPD ctr-1 32% | TRPC6 inh conf 83%
CCN1CCN(Cc2cc(=O)oc3cc4c(cc23)CCC4)CC1	TRPC6 inh -5.1 | HEK293 MPD ctr-2 -70% | HEK293 MPD ctr 2-2 inactive | TRPC4/MOR mod -8.0% | TRPC4 ctr inh 2 40% | TRPC6 inh conf inactive | TRPC6 act conf inactive
CCN1CCN(c2cc(C)c3cc(NC(=O)CCC(=O)N4CCN(c5ccccc5)CC4)ccc3n2)CC1	none
